Test results reported in ChEMBL document CHEMBL4610110, “Targeting mPGES-1 by a Combinatorial Approach: Identification of the Aminobenzothiazole Scaffold to Suppress PGE2 Levels” (ACS Med Chem Lett, 2020).
The source made the active and inactive calls. The rule behind the calls is not given here.

Assays:
[1] = biological target: T1, Prostaglandin E synthase (Homo sapiens) (UniProt O14684); assay: Inhibition of mPGES1 in human A549 cells assessed as reduction in IL-1beta induced PGE2 release by measuring residual activity at 10 uM using PGH2 as substrate preincubated for 15 mins followed by substrate addition and measured after 1 min by RP-UV-HPLC analysis relative to control; assay type: cell-based
T1 sequence (whole entry): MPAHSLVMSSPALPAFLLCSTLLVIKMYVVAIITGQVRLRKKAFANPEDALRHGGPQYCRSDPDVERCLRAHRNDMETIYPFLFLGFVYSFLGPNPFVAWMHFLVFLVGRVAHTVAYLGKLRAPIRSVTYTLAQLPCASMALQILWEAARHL
Summary of the method: (§1)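 The enzyme source was microsomes from IL-1β-stimulated A549 cells in a cell-free assay. The read-out was enzymatic conversion of PGH2 (20 μM) to PGE2.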

A549 [2] = assay: Antiproliferative activity against human A549 cells assessed as inhibition of cell viability incubated for 24 hrs by MTT assay; assay type: functional, cell-based; settings: A549, 24 h
Summary of the method: (§2)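 A549 cells were exposed to test compounds in an MTT viability assay (5–100 μM for the 48 h and 72 h exposures). IC50 is the mean ± S.D. of single determinations from three independent experiments.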

A549 [3] = assay: Antiproliferative activity against human A549 cells assessed as inhibition of cell viability incubated for 48 hrs by MTT assay; assay type: functional, cell-based; settings: A549, 48 h; summary of the method: as §2
A549 [4] = assay: Antiproliferative activity against human A549 cells assessed as inhibition of cell viability incubated for 72 hrs by MTT assay; assay type: functional, cell-based; settings: A549, 72 h; summary of the method: as §2
Prostaglandin E synthase = biological target: T2, Prostaglandin E synthase (Homo sapiens, UniProt O14684); assay: Inhibition of mPGES1 in human A549 cells assessed as reduction in IL-1beta induced PGE2 release using PGH2 as substrate preincubated for 15 mins followed by substrate addition and measured after 1 min by RP-UV-HPLC analysis; assay type: cell-based; summary of the method: as §1
T2 sequence (O14684 whole entry): T1 sequence (whole entry)

[5] = biological target: T1, Prostaglandin E synthase (Homo sapiens); assay: Inhibition of mPGES1 in human A549 cells assessed as reduction in IL-1beta induced PGE2 release incubated for 24 hrs by ELISA; assay type: cell-based
Summary of the method: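 A549 cells were incubated for 24 h at 5 or 10 μM in medium with 1% FBS and 10 ng/mL IL-1β. PGE2 released into the medium was quantified by ELISA against DMSO vehicle-treated cells. Values are mean ± SEM (pg/mL) of two independent experiments.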

A549 [6] = assay: Induction of cell cycle arrest in human A549 cells assessed as accumulation at G2/M phase at 30 uM incubated for 72 hrs by propidium iodide staining based flow cytometric analysis; assay type: functional
Summary of the method: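 A549 cells were treated at several concentrations for 48 or 72 h, then stained for DNA with propidium iodide. Cell-cycle phase percentages were read by flow cytometry. Values are means ± SEM of two independent experiments, each run in triplicate.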

A549 [7] = assay: Induction of programmed cell death in human A549 cells assessed as accumulation at subG0/G1 phase at 20 to 30 uM incubated for 48 hrs by propidium iodide staining based flow cytometric analysis relative to control; assay type: functional
Summary of the method: (§3)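 A549 human lung epithelial cancer cells were exposed to compound at several concentrations for 48 or 72 h. DNA was then stained with propidium iodide, and the percentage of cells in each cycle phase was measured by flow cytometry. The hypodiploid subG0/G1 fraction was read as cell death. Values are mean ± SEM of two independent experiments, each run in triplicate.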

A549 [8] = assay: Induction of programmed cell death in human A549 cells assessed as accumulation at subG0/G1 phase at 20 to 30 uM incubated for 72 hrs by propidium iodide staining based flow cytometric analysis relative to control; assay type: functional; summary of the method: as §3

Activity [1] [%] | SMILES | IC50 (A549 [2]) [µM] | IC50 (A549 [3]) [µM] | IC50 (A549 [4]) [µM] | IC50 (Prostaglandin E synthase) [µM] | inhibition [5] | also measured
 | Cc1cc(C)c(C(=O)Nc2nc3cc(-c4cccc(C(N)=O)c4)ccc3s2)o1 |  |  |  |  |  | inhibition [1]: inactive
 | O=C1OC(O)C(c2cc3ccccc3s2)=C1Br (stereo unspecified) | 98.5 | 12.5 | 9.1 |  |  | 
 | NC(=O)c1cccc(-c2ccc3sc(NC(=O)c4c(Cl)cccc4Cl)nc3c2)c1 |  |  |  |  |  | inhibition [1]: inactive
 | O=C(Nc1nc2ccc(-c3cccc(CO)c3)cc2s1)c1ccccc1Br | 97.5 | 57.5 | 18.1 | 0.7 | Dose-dependent effect | Activity (A549 [6]): Active; Activity (A549 [7]): 5%; Activity (A549 [8]): 18%
> 30 | O=C(Nc1nc2cc(-c3cccc(CO)c3)ccc2s1)c1ccc(F)cc1Cl |  |  |  |  |  | 
> 30 | Cc1cc(C)c(C(=O)Nc2nc3cc(-c4cccc(CO)c4)ccc3s2)o1 |  |  |  |  |  | 
> 30 | O=C(Nc1nc2cc(-c3cccc(CO)c3)ccc2s1)c1ccccc1Br |  |  |  |  |  | 
 | Cc1cc(C)c(C(=O)Nc2nc3ccc(-c4cccc(CO)c4)cc3s2)o1 | 95 | 63.2 | 55.2 | 2.6 | Dose-dependent effect | 
> 30 | O=C(Nc1nc2cc(-c3cccc(CO)c3)ccc2s1)c1c(Cl)cccc1Cl |  |  |  |  |  | 
 | O=C(Nc1nc2ccc(-c3cccc(CO)c3)cc2s1)c1ccc(F)cc1Cl | 98.2 | 71.4 | 28.5 | 1.4 | Dose-dependent effect | Activity (A549 [7]): inactive; Activity (A549 [8]): inactive
 | NC(=O)c1cccc(-c2ccc3sc(NC(=O)c4ccc(F)cc4C(F)(F)F)nc3c2)c1 | 98.3 | 50.6 | 19.2 | 1.7 | Dose-dependent effect | Activity (A549 [7]): 6%; Activity (A549 [8]): 7%
